ChEMBL document CHEMBL1121953, “Carbon-7 substituted actinomycin D analogues as improved antitumor agents: synthesis and DNA-binding and biological properties” (J Med Chem, 1982)
Converted amounts (≈) assume the structure as drawn.

Experiments:
[1] = In vitro growth inhibitory activity for effect on melting temperature of DNA was determined
In short: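 DNA thermal denaturation; ΔTm = Tm of DNA-drug complex minus Tm of DNA. Drug 1.4×10⁻⁴ M, DNA (P) 1.4×10⁻³ M in 0.01 M phosphate buffer pH 7.0 with 5×10⁻³ M EDTA and 5% dimethyl sulfoxide.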

[2] = Therapeutic Index measured as the MTD/MED ratio compared to that of compound 4; conditions: read-out: Therapeutic index
In short: (§1)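 Therapeutic index is MTD/MED, with ip dosing in 10% dimethyl sulfoxide-saline on a qd 1-4 or q4d 1, 5, 9 schedule. MED is the dose giving a 40% increase in life span over control in P-388-bearing mice. MTD is the LD10 in tumor-free male CDF1 mice (18-23 g) over 21 days, read from a log dose vs. percent mortality plot and averaged over 2-3 experiments.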

[3] = Therapeutic Index measured as the MTD/MED ratio compared to that of compound 3; conditions: read-out: Therapeutic index; in short: as §1
Homo sapiens = species on record: Homo sapiens; test: In vitro growth inhibitory activity against human lymphoblastic leukemia cells; assay type: functional; conditions: read-out: ID50 (the source's name)
In short: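 CCRF-CEM human lymphoblastic leukemia cells in log-phase growth; compounds dissolved in Me₂SO, final growth medium 1% Me₂SO.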

## Cc1c2oc3c(C)c(O)c(N)c(C(=O)N[C@H]4C(=O)N[C@@H](C(C)C)C(=O)N5CCC[C@H]5C(=O)N(C)CC(=O)N(C)[C@H](C(C)C)C(=O)O[C@H]4C)c3nc-2c(C(=O)N[C@@H]2C(=O)N[C@H](C(C)C)C(=O)N3CCC[C@@H]3C(=O)N(C)CC(=O)N(C)[C@@H](C(C)C)C(=O)O[C@@H]2C)cc1=O
[1]
  DNA melting temperature shift (ΔTm): 6.7 °C

## Cc1c2oc3c(C)c(OCC4CO4)cc(C(=O)N[C@H]4C(=O)N[C@@H](C(C)C)C(=O)N5CCC[C@H]5C(=O)N(C)CC(=O)N(C)[C@@H](C(C)C)C(=O)O[C@H]4C)c3nc-2c(C(=O)N[C@H]2C(=O)N[C@@H](C(C)C)C(=O)N3CCC[C@H]3C(=O)N(C)CC(=O)N(C)[C@@H](C(C)C)C(=O)O[C@H]2C)c(N)c1=O (stereo not given in full)
[1]
  DNA melting temperature shift (ΔTm): 6 °C

## Cc1c2oc3c(C)c(OCC(O)CO)cc(C(=O)N[C@@H]4C(=O)N[C@H](C(C)C)C(=O)N5CCC[C@H]5C(=O)N(C)CC(=O)N(C)[C@@H](C(C)C)C(=O)O[C@@H]4C)c3nc-2c(C(=O)N[C@@H]2C(=O)N[C@H](C(C)C)C(=O)N3CCC[C@H]3C(=O)N(C)CC(=O)N(C)[C@@H](C(C)C)C(=O)O[C@@H]2C)c(N)c1=O (stereo not given in full)
[2]
  selectivity ratio: 6
[3]
  selectivity ratio: 12

## CCN(CC)C(=O)c1c2nc3c(C(=O)N(CC)CC)cc(OCC(O)CO)c(C)c3oc-2c(C)c(=O)c1N (stereo not given)
Homo sapiens
  IC50: ~10 µg/mL (≈ 18.9 µM)
[1]
  DNA melting temperature shift (ΔTm): 0 °C

## CCN(CC)C(=O)c1c2nc3c(C(=O)N(CC)CC)ccc(C)c3oc-2c(C)c(=O)c1N
Homo sapiens
  IC50: ~10 µg/mL (≈ 22.8 µM)
[1]
  DNA melting temperature shift (ΔTm): 0 °C

## Cc1c2oc3c(C)c(OCC4CO4)cc(C(=O)N[C@@H]4C(=O)N[C@H](C(C)C)C(=O)N5CCC[C@H]5C(=O)N(C)CC(=O)N(C)[C@@H](C(C)C)C(=O)O[C@@H]4C)c3nc-2c(C(=O)N[C@@H]2C(=O)N[C@H](C(C)C)C(=O)N3CCC[C@H]3C(=O)N(C)CC(=O)N(C)[C@@H](C(C)C)C(=O)O[C@@H]2C)c(N)c1=O (stereo not given in full)
[2]
  selectivity ratio: 43
[3]
  selectivity ratio: 72
